Results from ChEMBL document CHEMBL1146767, “New highly selective inhibitors of class II fructose-1,6-bisphosphate aldolases” (Bioorg Med Chem Lett, 2004).

What was measured:
[1] = (§1) In vitro binding affinity towards FBP aldolase from Bacillus subtilis
Procedure, shortened: (§2)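 B. subtilis class II aldolase. FBP cleavage was followed by reducing the DHAP formed with a 300-fold excess of glycerophosphate dehydrogenase and reading NADH consumption at 340 nm. Medium was 0.1 M glycylglycine buffer, pH 7.4, without 2-mercaptoethanol. Inhibition was analysed with FBP as substrate.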

[2] = In vitro binding affinity towards FBP aldolase from yeast; design: species or system Saccharomyces cerevisiae
Procedure, shortened: (§3)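 Yeast aldolase was partly purified after French-press cell disruption (specific activity 5.5 U/mg). DHAP from FBP cleavage was coupled to glycerophosphate dehydrogenase (300-fold excess), with NADH loss monitored at 340 nm. Buffer was 0.1 M glycylglycine, pH 7.4, with 0.01 M 2-mercaptoethanol. FBP served as substrate.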

[3] = In vitro binding affinity towards FBP aldolase from rabbit; design: species or system Oryctolagus cuniculus
Procedure, shortened: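 Rabbit muscle class I aldolase, FBP substrate. Cleavage product DHAP was followed spectrophotometrically at 340 nm through NADH consumption, using a 300-fold excess of glycerophosphate dehydrogenase as coupling enzyme. Medium was 0.1 M triethanolamine–HCl pH 7.6 with 1 mM EDTA.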

Oryctolagus cuniculus [4] = species on record: Oryctolagus cuniculus; experiment: Selectivity (Ki rabbit /Ki B:subtilis) of inhibitors for class II versus class I FBP aldolase
Oryctolagus cuniculus [5] = species on record: Oryctolagus cuniculus; experiment: Selectivity (Ki rabbit /Ki yeast) of inhibitors for class II versus class I FBP aldolase
Bacillus subtilis = experiment: Enzymatic kinetics (Km) constant towards FBP aldolase from Bacillus subtilis; procedure, shortened: as §2
Saccharomyces cerevisiae = experiment: Enzymatic kinetics (Km) constant towards FBP aldolase from yeast; procedure, shortened: as §3
Oryctolagus cuniculus [6] = species on record: Oryctolagus cuniculus; experiment: Enzymatic kinetics (Km) constant towards FBP aldolase from rabbit
Procedure, shortened: (§4)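 Rabbit muscle class I aldolase was assayed in 0.1 M triethanolamine–HCl, pH 7.6, with 1 mM EDTA. DHAP released from FBP was measured through a coupled reaction with a 300-fold excess of glycerophosphate dehydrogenase, following NADH consumption spectrophotometrically at 340 nm.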

[7] = In vitro binding towards FBP aldolase from rabbit; design: species or system Oryctolagus cuniculus; procedure, shortened: as §4
[8] = as §1; remark: listed apart in the source
Procedure, shortened: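 Class II aldolase from Bacillus subtilis with FBP as substrate. DHAP formed was measured at 340 nm as NADH consumption, coupled to a 300-fold excess of glycerophosphate dehydrogenase. Medium was 0.1 M glycylglycine buffer pH 7.4, without 2-mercaptoethanol.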

| Ki [1] | Ki [2] | Selectivity (Oryctolagus cuniculus [5]) | Km (Bacillus subtilis) | Km (Saccharomyces cerevisiae) | Km (Oryctolagus cuniculus [6]) | Ki [7] | SMILES | Ki [3] | Selectivity (Oryctolagus cuniculus [4]) | Ki [8] |
| --- | --- | --- | --- | --- | --- | --- | --- | --- | --- | --- |
| 3.3 µM | 2.3 µM | > 435 |  |  |  |  | N/C(COP(=O)(O)O)=N/O | > 1000 µM | > 303 |  |
|  |  |  | 2000 µM | 450 µM | 55 µM |  | O=P(O)(O)OC[C@H]1O[C@](O)(COP(=O)(O)O)[C@@H](O)[C@@H]1O |  |  |  |
|  | 0.01 µM | 100 |  |  |  | 1 µM | O=C(COP(=O)(O)O)NO [PHOSPHOGLYCOLOHYDROXAMATE] |  |  |  |

| SMILES | Ki [1] | Ki [2] | Selectivity (Oryctolagus cuniculus [5]) | Km (Bacillus subtilis) | Km (Saccharomyces cerevisiae) | Km (Oryctolagus cuniculus [6]) | Ki [7] | Ki [3] | Selectivity (Oryctolagus cuniculus [4]) | Ki [8] |
| --- | --- | --- | --- | --- | --- | --- | --- | --- | --- | --- |
| NNC(=O)COP(=O)(O)O [PHOSPHORIC ACID MONOHYDRAZINOCARBONYLMETHYL ESTER] |  | 0.34 µM | 1090 |  |  |  |  | 370 µM | 552 | 670 µM |
